In assay [1] the target is T1, Monoacylglycerol lipase ABHD6 (Homo sapiens) (UniProt Q9BV23).
T1 sequence (whole entry): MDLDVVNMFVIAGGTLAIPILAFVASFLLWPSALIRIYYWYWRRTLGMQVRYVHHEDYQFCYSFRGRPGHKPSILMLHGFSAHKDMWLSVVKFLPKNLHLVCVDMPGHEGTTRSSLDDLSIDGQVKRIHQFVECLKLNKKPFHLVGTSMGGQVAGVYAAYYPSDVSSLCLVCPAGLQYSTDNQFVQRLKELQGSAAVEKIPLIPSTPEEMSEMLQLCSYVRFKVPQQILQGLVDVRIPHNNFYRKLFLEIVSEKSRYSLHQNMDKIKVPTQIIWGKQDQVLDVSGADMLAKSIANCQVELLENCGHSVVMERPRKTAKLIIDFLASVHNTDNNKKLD
Conditions: HEK293, 1 uM.

The target in assay [2] is T2, Monoacylglycerol lipase ABHD6 (Homo sapiens, UniProt Q9BV23).
T2 sequence (Q9BV23 whole entry): T1 sequence (whole entry)
The assay can be described thus: Inhibition of human ABHD6 expressed in HEK293 cells at 1 uM pre-incubated for 10 mins before 2-AG substrate addition followed by rapid 40 fold compound dilution measured after 90 mins by HPLC method. In kind it is cell-based.

The target of assay [3] is T2, Monoacylglycerol lipase ABHD6. Briefly: Inhibition of human ABHD6 expressed in HEK293 cells at 1 uM pre-incubated for 10 mins before 2-AG substrate addition followed by rapid 40 fold compound dilution measured after 30 mins by HPLC method. The format is cell-based.
The target in assay [4] is T3, Monoacylglycerol lipase ABHD6 (Mus musculus) (UniProt Q8R2Y0).
T3 sequence (whole entry): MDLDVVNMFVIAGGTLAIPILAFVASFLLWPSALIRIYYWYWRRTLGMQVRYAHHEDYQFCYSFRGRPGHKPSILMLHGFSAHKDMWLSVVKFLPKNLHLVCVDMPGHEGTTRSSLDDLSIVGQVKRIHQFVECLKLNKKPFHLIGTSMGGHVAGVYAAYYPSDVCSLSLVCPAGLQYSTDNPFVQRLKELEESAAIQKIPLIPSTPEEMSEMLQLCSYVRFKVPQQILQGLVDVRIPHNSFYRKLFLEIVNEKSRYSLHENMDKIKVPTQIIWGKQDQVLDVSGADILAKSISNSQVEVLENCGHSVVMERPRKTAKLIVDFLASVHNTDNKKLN
Briefly: Inhibition of ABHD6 in mouse whole brain membranes at 10 uM incubated for 1 hr by TAMRA-FP probe based competitive activity-based protein profiling assay. The format is cell membranes. Conditions: Membrane. The method in brief:
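Competitive ABPP on mouse brain membranes (100 µg) treated 1 h with DMSO or inhibitor. TAMRA-FP labelling then ran 1 h at RT (final probe 2 µM). Reaction was quenched with gel loading buffer and proteins resolved by 10% SDS–PAGE for fluorescent band read-out. WWL70 located the ABHD6 band. Gels are representative of two experiments.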

This note sets out measurements from ChEMBL document CHEMBL3612019, “Revisiting 1,3,4-Oxadiazol-2-ones: Utilization in the Development of ABHD6 Inhibitors” (Bioorg Med Chem, 2015).

Calls of active or inactive are those of the source. No cut-off for these calls is given here.

As to `COc1nn(Cc2cccc(N)c2)c(=O)o1`, the inhibition result in assay [1] and in assay [4] was “Active” each time. In addition, the IC50 was 3.31 µM in assay [2] and 3.8 µM in assay [3].

The IC50 is the concentration that inhibits the measured activity by half.
